High-throughput results deposited in PubChem BioAssay by several laboratories.
Shown are actives, neighbours in structure and some others; about 4.9% of the full set was active somewhere.
STAT1 activator = STAT1 signaling activators, primary screen, cell-based, HTS, luciferase reporter; NIH 3T3 STAT1-luciferase reporter, IFN-gamma, luminescence; 100% = IFN-gamma alone, no compound; activation (% of control), % at 5.5 µM; actives 2.6% (n = 200,000);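 active means activation above the screen-wide mean activation plus 3 SD, cut at about 130% in these data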;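 further: raw ratio to IFN-gamma control signal so 100% means no change and 0% no light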
NF-kB neuron act = activators of NF-kB expression in neurons, primary screen, cell-based, HTS; human neuronal cells, NF-kB reporter expression; hits give high values; fold change at 12.5 µM; actives 1.6% (n = 190,000); in the data active means fold change above about 3.3
STAT3 inh = IL-6 driven STAT3 reporter inhibitors, primary screen, U3A cells, luciferase, luminescence, MLSCN library; actives 0.89% (n = 190,000); AID 862, 2007; IL-6 STAT3-luciferase reporter; host cell line lacks STAT1; inhibition, % at 5.5 µM;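 active means inhibition above the mean inhibition across all screened compounds plus 3 SD, cut at about 44% in these data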;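 further: 0% = DMSO only wells and 100% = 100 µM nifuroxazide control wells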
APP 5'UTR act = activators of APP 5'UTR luciferase reporter, primary screen, SH-SY5Y cells; SH-SY5Y APP 5'UTR luciferase reporter, luminescence; zero percent = DMSO vehicle wells; activation, % at 2 µM; actives 1% (n = 190,000);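 active means activation above a set limit, based on mean plus 3 SD of controls, cut at about 140% in these data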
STAT3 activator = IL-6 driven STAT3 reporter potentiators, primary screen, U3A cells, luciferase, luminescence, MLSCN library; activation (% of control), % at 5.6 µM; actives 0.91% (n = 190,000); IL-6 STAT3-luciferase reporter; 100% = signal with IL-6 EC80 alone;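 active means activation above the screen-wide mean of compound activation plus 3 SD, cut at about 130% in these data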;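 further: 0% = background luminescence of wells with medium and substrate only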
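system = STAT3-luciferase reporter U3A cells | reagent = IL-6 stimulus at 33 ng/mL final | timing = 1 h compound pre-exposure, 6 h IL-6 stimulation, 37 °C | measured by = luminescence | evaluation = % activation versus median of IL-6-stimulated wells | control set = IL-6-only wells as 100% reference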
STAT1 inh = STAT1 signaling inhibitors, primary screen, cell-based, HTS, luciferase reporter; inhibition, % at 5.5 µM; actives 0.35% (n = 200,000); NIH 3T3 STAT1-luciferase reporter, IFN-gamma, luminescence;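 active means inhibition above a set limit, the mean inhibition across all tested compounds plus 3 SD, cut at about 34% in these data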;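 further: 0% = IFN-gamma with DMSO and 100% = IFN-gamma with 300 µM nifuroxazide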
Starred values were filed as active, the others as inactive; . = no result shown.

SMILES	STAT1 activator	NF-kB neuron act	STAT3 inh	APP 5'UTR act	STAT3 activator	STAT1 inh
O=C(NCC1CCCO1)c1cc(-c2ccc(Cl)cc2Cl)on1 (configuration not stated)	126.5	3.39*	35.2	66.5	72.5	-29.1
COc1ccc(C)cc1N(C(=O)COc1cccc(F)c1)c1nc2ccccc2s1	102.5	1.07	-35.5	-8.8	134.3*	-2.7
O=S(=O)(Cc1cc(-c2ccccc2)no1)c1ccccc1	129.1*	1.61	19.3	33.5	90.3	-31.3
COc1cc(SC)ccc1C(=O)Nc1c(C)cccc1C	104.8	1.19	8.6	3.1	97.3	-5.6
O=c1c(Cc2c(F)cccc2Cl)c(O)ccn1CCCn1ccnc1	99.9	1	7.7	0.5	97.5	-2.9
Cc1ccc2c(c1)sc[n+]2Cc1ccccc1	135.3*	2.15	0.4	28.4	108.5	-39.2
O=C1CCCC2=C1C(c1ccc(O)cc1)c1c(ccc3ccccc13)N2 (configuration not stated)	100.5	0.89	-6.1	202.5*	107.0	-1.2
CC(=O)Nc1ccc(C(=O)NCCc2ccccc2)cc1	111.2	1.02	-12.4	28.3	107.8	-9.3
Cc1nn(-c2ccccc2)c(N)c1-c1ccccc1	112.7	2.65	3.7	7.4	98.3	-14.9
C=CCOC(=O)c1ccc(-n2cnc(C)n2)nc1	95.2	1.46	10.1	3.4	93.5	5.0
O=C(N/N=C/C=C/c1ccccc1)c1ccccc1Br	111.7	1.41	15.7	-13.5	90.0	-12.9
CC1CN(C(=O)c2ccc(N3CCCCC3)c([N+](=O)[O-])c2)CC(C)O1 (configuration not stated)	106.6	1.22	16.3	7.1	92.5	-7.3
COc1ccc(-c2csc(N)n2)cc1	119.2	1.66	-4.8	26.1	107.6	-21.2
CC1=NN(c2ccccc2)C(=O)/C1=C/c1c(O)n(-c2ccc(F)c(Cl)c2)[nH]c1=O	142.5*	1.81	-86.4	15.4	165.9*	-46.6
CCc1cccc(Nc2cnn(C34C[C@@H]5C[C@@H](CC(CC(=O)O)(C5)C3)C4)c(=O)c2Cl)c1	137.8*	1.16	-10.1	3.2	109.2	-42.0
Cc1nc2sccc2c(=O)n1N	97.5	1.09	5.2	-7.4	102.2	2.3
COc1ccc(/C=C/C(=O)c2ccccc2)c(OC)c1	147.4*	7.73*	-0.9	236.5*	104.1	-51.4
O=C(/C=C/c1c[nH]c2ccccc12)c1ccccc1	135.8*	9.87*	-2.3	116.8	104.7	-39.7
CCN1/C(=C/c2cc[n+](CCCS(=O)(=O)[O-])c3ccccc23)Sc2ccccc21	98.0	0.78	3.6	12.0	99.0	1.5
COc1ccc(-c2nc3ccc(N4CCN(C)CC4)cc3c(=O)[nH]2)cc1	129.5*	1.57	-2.2	2.6	110.9	-31.7
COc1c(C)cccc1C(=O)Nc1ccc(CN2CCOCC2)cc1	129.8*	1.71	-1.8	118.2	103.1	-32.1
CN1OC(COC(=O)c2ccccc2)CC1c1ccccc1 (configuration not stated)	129.9*	1.26	-2.7	18.6	109.1	-33.2
Cc1c(C(=O)C(=O)NCc2ccco2)c2ccccc2n1C	103.1	1.38	17.7	10.4	89.1	-6.4
OC(COc1ccc2ccccc2c1Cl)CN1CCOCC1 (configuration not stated)	134.3*	2.07	1.8	39.9	102.2	-37.8
Cc1ccc(O)c(C(=O)c2cnn(-c3ccccc3)c2)c1	102.2	1.84	17.9	-8.1	90.6	-2.4
SMILES	STAT1 activator	NF-kB neuron act	STAT3 inh	APP 5'UTR act	STAT3 activator	STAT1 inh
CCC1CCCCN1CCNC(=O)CCS(=O)(=O)c1ccc(Br)cc1 (configuration not stated)	106.6	0.92	-15.0	6.2	114.5	-7.4
O=C(CC1CCCC1)OCn1nnc2ccccc2c1=O	97.4	1.04	6.5	-1.9	98.2	1.1
O=C(CSc1ccc(Cl)cc1)Nc1cccc(-c2nc3ccccc3[nH]2)c1	120.6	1.44	6.5	18.7	98.9	-22.8
Nc1ccc2oc(-c3ccccc3Cl)cc(=O)c2c1O	122.4	6.53*	6.5	44.5	92.2	-24.6
CCc1nc(Sc2nnnn2-c2ccccc2)c2c3c(sc2n1)CCCC3	89.5	7.95*	-1.6	-17.7	103.4	11.7
CCOC(=O)Cc1c(C)nc2c(-c3ccc(Cl)cc3)cnn2c1C	106.5	1.16	14.9	-5.3	89.0	-6.3
CC(=O)c1cccc(NC(=O)COc2cc3oc(=O)c(CC(C)O)c(C)c3cc2Cl)c1 (configuration not stated)	95.7	0.51	4.4	-9.0	95.7	4.7
CCOC(=O)c1ccc(N/C=C/C(=O)c2ccccc2)cc1	118.2	4.75*	24.1	164.3*	81.9	-21.3
COc1cc(/C=N/Nc2nn3cnnc3c3ccccc23)ccc1O	66.7	0.75	57.5*	2.9	51.4	36.2*
COc1ccc(-c2c(C)nn3c(N)c(C#N)cnc23)cc1OC	136.7*	1.16	-13.0	-5.6	118.0	-41.9
CN(N=Nc1ccc([N+](=O)[O-])cc1)c1ccccc1	139.2*	2.76	23.5	52.3	82.9	-44.4
COc1cccc(OC)c1C(=O)OCC(=O)Nc1cccnc1Cl	97.5	0.86	-3.0	4.7	105.8	2.3
Cc1ccc(S(=O)(=O)NCc2ccc(C(=O)NCCCN3CCC(Cc4ccccc4)CC3)cc2)cc1	93.9	0.82	12.4	-5.8	93.6	3.8
CC(C)c1ccc(/C=N/NC(=O)c2c(Cl)cnn2C)cc1	137.7*	5.25*	15.3	117.4	89.9	-42.7
C/C(=C\C(=O)O)C(=O)Nc1nccs1	100.7	1.02	3.3	-4.8	97.5	-0.7
Nc1nn(-c2cccc(F)n2)cc1-c1ccccc1	115.4	9.91*	42.4	213.2*	66.0	-16.3
Cc1ccc(-c2nnn(CC(=O)N3CCCCC3)n2)o1	111.4	1.24	5.0	24.2	102.3	-12.6
O=C(/C=C/c1cccs1)Nc1cccnc1	126.7	1.89	-3.8	62.1	105.6	-30.4
N#C/C(=C\c1ccc(OCc2ccccc2)cc1)C(N)=O	130.1*	1.91	-2.6	57.8	106.6	-29.9
Nc1ccc2c(c1)OC1(CCCC1)O2	70.2	1.44	8.5	-40.4	96.8	29.9
Cn1nc(-c2ccc(Cl)cc2)nc2c(=O)n(C)c(=O)nc1-2	21.4	2.95	74.3*	13.2	42.8	88.0*
O=C(/C=C/Nc1ccccc1C(=O)O)c1cccs1	142.8*	0.98	6.0	49.8	93.8	-46.9
Cc1cccc(-c2noc(-c3ccc4c(c3)OCO4)n2)c1	85.6	.	69.0*	186.2*	43.1	16.0
N#CC1=C2C=CC=CN2CC1=O	144.5*	1.06	-10.8	24.6	111.7	-48.6
O=C1c2ccccc2-c2nc3ccccc3nc21	132.1*	1.49	-8.5	11.3	104.4	-34.7
COCCNC(=O)CCSc1nc(-c2ccc(OC)cc2)cc(C(F)(F)F)n1	104.3	1.13	8.0	-10.2	96.4	0.9
